Columns and labels:
Bifidobacterium longum [1] = test: Antimicrobial activity against 90 mins hydrogen peroxide-stressed Bifidobacterium longum ATCC 15708 after 18 hrs; format: functional
Outline: (§1)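 Stress applied for 90 min at 37°C under anaerobic conditions, using MRS (initial pH 6.5) containing H2O2 at each strain's own inhibitory concentration. The H2O2 level was set beforehand by microplate tolerance testing. Challenged cells were regrown in MRS for 24 h (footnote: 18 h) before MIC testing by broth microdilution. Median of four repetitions.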

[2] = Antimicrobial activity against 90 mins oxgall-stressed Bifidobacterium infantis ATCC 15697 after 18 hrs; format: functional, Bifidobacterium longum subsp. infantis; conditions: Bifidobacterium longum
Outline: (§2)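 Cells pelleted from mid-log MRS culture and resuspended in MRS (initial pH 6.5) with 0.3% (wt/vol) oxgall for 90 min anaerobically at 37°C. They were then regrown in MRS pH 6.5 for 24 h (footnote: 18 h) anaerobically and tested for MIC by the same broth microdilution assay. Median of four repetitions.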

Bifidobacterium animalis [3] = test: Antimicrobial activity against 60 min 1 M HCl-stressed Bifidobacterium animalis ATCC 27536 after 18 hrs; format: functional
Outline: (§3)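 Mid-log MRS culture pelleted and resuspended in MRS broth brought to pH 2.0 with 1 M HCl, held anaerobically at 37°C for 60 min, then subcultured in MRS (pH 6.5) for 24 h anaerobically before MIC testing by broth microdilution (as for unstressed cells). Table footnote gives 18 h anaerobic regrowth after the stress. MIC is the median of four repetitions.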

Bifidobacterium longum [4] = test: Antimicrobial activity against Bifidobacterium longum P/N 601377; format: functional
Outline: (§4)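 Broth microdilution in MRS plus 0.05% L-cysteine-HCl. Mid-log culture adjusted to OD650 0.1, giving about 2.5 × 10^4 to 5.0 × 10^4 CFU/well, then added to twofold serial dilutions of agent. Plates incubated anaerobically at 37°C for 18 h and read at OD650. MIC is the lowest concentration matching the uninoculated blank OD, taken as the median of four repeats.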

Bifidobacterium breve [5] = test: Antimicrobial activity against 90 mins hydrogen peroxide-stressed Bifidobacterium breve ATCC 15700 after 18 hrs; format: functional; outline: as §1
Bifidobacterium animalis [6] = test: Antimicrobial activity against 90 mins oxgall-stressed Bifidobacterium animalis ATCC 27536 after 18 hrs; format: functional; outline: as §2
[7] = tested on: Bifidobacterium thermophilum; test: Antimicrobial activity against 90 mins hydrogen peroxide-stressed Bifidobacterium thermophilum ATCC 25866 after 18 hrs; format: functional; outline: as §1
Bifidobacterium bifidum [8] = test: Antimicrobial activity against 90 mins oxgall-stressed Bifidobacterium bifidum R0071 after 18 hrs; format: functional; outline: as §2
Bifidobacterium longum [9] = test: Antimicrobial activity against 60 min 1 M HCl-stressed Bifidobacterium longum R0175 after 18 hrs; format: functional; outline: as §3
Bifidobacterium bifidum [10] = test: Antimicrobial activity against 90 mins oxgall-stressed Bifidobacterium bifidum ATCC 15696 after 18 hrs; format: functional; outline: as §2
Bifidobacterium bifidum [11] = test: Antimicrobial activity against 60 min 1 M HCl-stressed Bifidobacterium bifidum R0071 after 18 hrs; format: functional; outline: as §3
[12] = tested on: Bifidobacterium pseudolongum; test: Antimicrobial activity against 90 mins oxgall-stressed Bifidobacterium pseudolongum ATCC 25562 after 18 hrs; format: functional; outline: as §2
Bifidobacterium breve [13] = test: Antimicrobial activity against 60 min 1 M HCl-stressed Bifidobacterium breve R0070 after 18 hrs; format: functional; outline: as §3
[14] = tested on: Bifidobacterium thermophilum; test: Antimicrobial activity against 60 min 1 M HCl-stressed Bifidobacterium thermophilum ATCC 25866 after 18 hrs; format: functional; outline: as §3
Bifidobacterium breve [15] = test: Antimicrobial activity against 60 min 1 M HCl-stressed Bifidobacterium breve ATCC 15700 after 18 hrs; format: functional; outline: as §3
[16] = Antimicrobial activity against Bifidobacterium infantis ATCC 15697; format: functional, Bifidobacterium longum subsp. infantis; conditions: Bifidobacterium longum; outline: as §4
Bifidobacterium longum [17] = test: Antimicrobial activity against Bifidobacterium longum ATCC 15707; format: functional; outline: as §4
Bifidobacterium longum [18] = test: Antimicrobial activity against 90 mins hydrogen peroxide-stressed Bifidobacterium longum P/N 601377 after 18 hrs; format: functional; outline: as §1
Bifidobacterium bifidum [19] = test: Antimicrobial activity against 90 mins oxgall-stressed Bifidobacterium bifidum BB12 after 18 hrs; format: functional; outline: as §2
Bifidobacterium animalis [20] = test: Antimicrobial activity against 90 mins hydrogen peroxide-stressed Bifidobacterium animalis ATCC 27536 after 18 hrs; format: functional; outline: as §1
Bifidobacterium longum [21] = test: Antimicrobial activity against 90 mins hydrogen peroxide-stressed Bifidobacterium longum ATCC 15707 after 18 hrs; format: functional; outline: as §1
Bifidobacterium breve [22] = test: Antimicrobial activity against 90 mins oxgall-stressed Bifidobacterium breve R0070 after 18 hrs; format: functional; outline: as §2
[23] = tested on: Bifidobacterium pseudolongum; test: Antimicrobial activity against 60 min 1 M HCl-stressed Bifidobacterium pseudolongum ATCC 25562 after 18 hrs; format: functional; outline: as §3
[24] = Antimicrobial activity against 60 min 1 M HCl-stressed Bifidobacterium infantis ATCC 15697 after 18 hrs; format: functional, Bifidobacterium longum subsp. infantis; conditions: Bifidobacterium longum; outline: as §3
Bifidobacterium bifidum [25] = test: Antimicrobial activity against Bifidobacterium bifidum R0071; format: functional; outline: as §4
Bifidobacterium longum [26] = test: Antimicrobial activity against Bifidobacterium longum ATCC 15708; format: functional; outline: as §4
[27] = tested on: Bifidobacterium thermophilum; test: Antimicrobial activity against 90 mins oxgall-stressed Bifidobacterium thermophilum ATCC 25866 after 18 hrs; format: functional; outline: as §2
Bifidobacterium bifidum [28] = test: Antimicrobial activity against Bifidobacterium bifidum BB12; format: functional; outline: as §4
Bifidobacterium breve [29] = test: Antimicrobial activity against Bifidobacterium breve ATCC 15700; format: functional; outline: as §4
Bifidobacterium longum [30] = test: Antimicrobial activity against 90 mins oxgall-stressed Bifidobacterium longum ATCC 15707 after 18 hrs; format: functional; outline: as §2
Bifidobacterium longum [31] = test: Antimicrobial activity against 90 mins oxgall-stressed Bifidobacterium longum R0175 after 18 hrs; format: functional; outline: as §2
Bifidobacterium breve [32] = test: Antimicrobial activity against Bifidobacterium breve R0070; format: functional; outline: as §4
[33] = tested on: Bifidobacterium thermophilum; test: Antimicrobial activity against Bifidobacterium thermophilum ATCC 25866; format: functional; outline: as §4
Bifidobacterium bifidum [34] = test: Antimicrobial activity against 90 mins hydrogen peroxide-stressed Bifidobacterium bifidum BB12 after 18 hrs; format: functional; outline: as §1
Bifidobacterium longum [35] = test: Antimicrobial activity against 90 mins oxgall-stressed Bifidobacterium longum ATCC 15708 after 18 hrs; format: functional; outline: as §2
Bifidobacterium breve [36] = test: Antimicrobial activity against 90 mins hydrogen peroxide-stressed Bifidobacterium breve R0070 after 18 hrs; format: functional; outline: as §1
Bifidobacterium longum [37] = test: Antimicrobial activity against 60 min 1 M HCl-stressed Bifidobacterium longum ATCC 15707 after 18 hrs; format: functional; outline: as §3
Bifidobacterium longum [38] = test: Antimicrobial activity against 60 min 1 M HCl-stressed Bifidobacterium longum P/N 601377 after 18 hrs; format: functional; outline: as §3
Bifidobacterium longum [39] = test: Antimicrobial activity against 90 mins oxgall-stressed Bifidobacterium longum P/N 601377 after 18 hrs; format: functional; outline: as §2
Bifidobacterium bifidum [40] = test: Antimicrobial activity against 90 mins hydrogen peroxide-stressed Bifidobacterium bifidum R0071 after 18 hrs; format: functional; outline: as §1
Bifidobacterium animalis [41] = test: Antimicrobial activity against Bifidobacterium animalis ATCC 27536; format: functional; outline: as §4
Bifidobacterium breve [42] = test: Antimicrobial activity against 90 mins oxgall-stressed Bifidobacterium breve ATCC 15700 after 18 hrs; format: functional; outline: as §2
Bifidobacterium longum [43] = test: Antimicrobial activity against Bifidobacterium longum R0175; format: functional; outline: as §4
[44] = tested on: Bifidobacterium pseudolongum; test: Antimicrobial activity against Bifidobacterium pseudolongum ATCC 25562; format: functional; outline: as §4
Bifidobacterium longum [45] = test: Antimicrobial activity against 90 mins hydrogen peroxide-stressed Bifidobacterium longum R0175 after 18 hrs; format: functional; outline: as §1
Bifidobacterium bifidum [46] = test: Antimicrobial activity against 60 min 1 M HCl-stressed Bifidobacterium bifidum BB12 after 18 hrs; format: functional; outline: as §3
Bifidobacterium bifidum [47] = test: Antimicrobial activity against Bifidobacterium bifidum ATCC 15696; format: functional; outline: as §4

Measured: MIC

O=C(N[C@H](CO)[C@H](O)c1ccc([N+](=O)[O-])cc1)C(Cl)Cl [CHLORAMPHENICOL]
7.8 µg/mL: Bifidobacterium bifidum [11] | Bifidobacterium breve [29] | Bifidobacterium breve [32] | [33] | Bifidobacterium longum [37] | Bifidobacterium animalis [41] | Bifidobacterium longum [43] | [44]
62.5 µg/mL: Bifidobacterium breve [15] | [16]
15.6 µg/mL: Bifidobacterium longum [17]
3.9 µg/mL: Bifidobacterium longum [1] | Bifidobacterium longum [4] | Bifidobacterium bifidum [8] | Bifidobacterium longum [9] | Bifidobacterium bifidum [10] | Bifidobacterium breve [13] | [14] | Bifidobacterium animalis [20] | Bifidobacterium breve [22] | [23] | [27] | Bifidobacterium breve [42]
31.2 µg/mL: Bifidobacterium longum [26]
0.98 µg/mL: [2] | [12] | [24] | Bifidobacterium longum [35]
1.9 µg/mL: Bifidobacterium animalis [3] | Bifidobacterium breve [5] | Bifidobacterium animalis [6] | [7] | Bifidobacterium longum [18] | Bifidobacterium bifidum [19] | Bifidobacterium longum [21] | Bifidobacterium bifidum [25] | Bifidobacterium bifidum [28] | Bifidobacterium longum [30] | Bifidobacterium longum [31] | Bifidobacterium bifidum [34] | Bifidobacterium breve [36] | Bifidobacterium longum [38] | Bifidobacterium longum [39] | Bifidobacterium bifidum [40] | Bifidobacterium longum [45] | Bifidobacterium bifidum [46] | Bifidobacterium bifidum [47]

CC1(C)S[C@@H]2[C@H](NC(=O)[C@H](N)c3ccccc3)C(=O)N2[C@H]1C(=O)O [AMPICILLIN]
7.8 µg/mL: [16] | Bifidobacterium longum [26] | Bifidobacterium longum [43]
15.6 µg/mL: Bifidobacterium longum [17] | Bifidobacterium breve [32] | Bifidobacterium animalis [41]
0.98 µg/mL: [2] | Bifidobacterium animalis [3] | Bifidobacterium longum [4] | Bifidobacterium animalis [6] | Bifidobacterium bifidum [8] | Bifidobacterium longum [9] | Bifidobacterium bifidum [10] | Bifidobacterium bifidum [11] | [12] | Bifidobacterium breve [15] | Bifidobacterium longum [18] | Bifidobacterium bifidum [19] | Bifidobacterium longum [21] | Bifidobacterium breve [22] | [23] | [24] | Bifidobacterium longum [30] | Bifidobacterium longum [31] | [33] | Bifidobacterium bifidum [34] | Bifidobacterium longum [35] | Bifidobacterium breve [36] | Bifidobacterium longum [38] | Bifidobacterium longum [39] | Bifidobacterium bifidum [40] | Bifidobacterium bifidum [46] | Bifidobacterium bifidum [47]
1.9 µg/mL: Bifidobacterium bifidum [25] | [27] | Bifidobacterium longum [45]
31.2 µg/mL: Bifidobacterium bifidum [28]
3.9 µg/mL: Bifidobacterium longum [1] | Bifidobacterium breve [5] | [7] | Bifidobacterium breve [13] | [14] | Bifidobacterium animalis [20] | Bifidobacterium breve [29] | Bifidobacterium longum [37] | Bifidobacterium breve [42] | [44]

— ChEMBL document CHEMBL1142148, “Antibiotic susceptibility profile of bifidobacteria as affected by oxgall, acid, and hydrogen peroxide stress” (2007)
